Measured values as given in ChEMBL document CHEMBL1157580, “Interaction of (benzylidene-hydrazono)-1,4-dihydropyridines with beta-amyloid, acetylcholine, and butyrylcholine esterases” (Bioorg Med Chem, 2010).
The source made the active and inactive calls. The calls are words filed in the database; no cut-off is given here.

Assays:
[1] = Inhibition of amyloid beta (1-40) fibril formation by thioflavin T formation assay
How it was run: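 HFIP-pretreated Aβ film taken up in DMSO as a 2 mM stock, stored at -20 °C for at most three days. Diluted to 100 µM final peptide in 25 mM NaH2PO4, 120 mM NaCl, 3 µM thioflavin T, 0.02% NaN3, pH 7.4. Inhibitors at 0.005–0.5 mM. Incubated at 37 °C. Fluorescence read at excitation 450 nm, emission 482 nm.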

[2] = Inhibition of fibril formation of amyloid beta (1-40) catalytic domain containing HHQKLVFFAED sequence by thioflavin T assay
Acetylcholinesterase = Acetylcholinesterase (Electrophorus electricus, UniProt O42275); assay: Inhibition of electric eel AChE by modified Ellman's method
Acetylcholinesterase, sequence (O42275 whole entry): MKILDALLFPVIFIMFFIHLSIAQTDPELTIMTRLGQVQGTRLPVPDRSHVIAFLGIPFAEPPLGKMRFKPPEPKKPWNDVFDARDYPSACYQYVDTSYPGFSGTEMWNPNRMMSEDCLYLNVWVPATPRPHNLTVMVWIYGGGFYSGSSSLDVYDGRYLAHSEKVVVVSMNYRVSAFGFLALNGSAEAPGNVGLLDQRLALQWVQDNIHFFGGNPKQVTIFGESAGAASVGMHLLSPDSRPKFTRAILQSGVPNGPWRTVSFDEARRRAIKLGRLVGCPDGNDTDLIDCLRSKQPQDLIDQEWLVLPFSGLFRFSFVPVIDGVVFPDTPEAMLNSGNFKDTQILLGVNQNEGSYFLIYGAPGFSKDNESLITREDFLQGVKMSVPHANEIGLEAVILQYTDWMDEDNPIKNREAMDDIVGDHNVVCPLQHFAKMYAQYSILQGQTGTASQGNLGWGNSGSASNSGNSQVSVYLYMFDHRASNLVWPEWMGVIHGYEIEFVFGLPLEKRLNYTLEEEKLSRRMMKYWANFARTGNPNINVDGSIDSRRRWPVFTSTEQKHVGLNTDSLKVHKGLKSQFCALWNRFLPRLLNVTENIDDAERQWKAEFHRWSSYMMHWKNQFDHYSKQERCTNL
How it was run: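 Ellman-based assay. IC50 is the concentration giving 50% loss of AChE activity, reported as mean ± SEM from n = 3-6 experiments.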

[3] = Octanol-water partition coefficient, log P at pH 7.4 by RP-HPLC; assay type: physicochemical
How it was run: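 Reversed-phase HPLC on an endcapped RP18 column (5 µm). Eluent methanol/phosphate buffer pH 7.4 (70/30) with 0.02% N,N-dimethylhexylamine, 1.0 ml flow. Analytes at 4 µg/ml in methanol, run in duplicate. Capacity factors converted to log P through a calibration against 2-phenylethanol, benzene, dimethylaniline, toluene, biphenyl and anthracene.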

Cholinesterase = Cholinesterase (Equus caballus, UniProt P81908); assay: Inhibition of horse serum BuChE by modified Ellman's method
Cholinesterase, sequence (P81908 whole entry, the tested form may be a part): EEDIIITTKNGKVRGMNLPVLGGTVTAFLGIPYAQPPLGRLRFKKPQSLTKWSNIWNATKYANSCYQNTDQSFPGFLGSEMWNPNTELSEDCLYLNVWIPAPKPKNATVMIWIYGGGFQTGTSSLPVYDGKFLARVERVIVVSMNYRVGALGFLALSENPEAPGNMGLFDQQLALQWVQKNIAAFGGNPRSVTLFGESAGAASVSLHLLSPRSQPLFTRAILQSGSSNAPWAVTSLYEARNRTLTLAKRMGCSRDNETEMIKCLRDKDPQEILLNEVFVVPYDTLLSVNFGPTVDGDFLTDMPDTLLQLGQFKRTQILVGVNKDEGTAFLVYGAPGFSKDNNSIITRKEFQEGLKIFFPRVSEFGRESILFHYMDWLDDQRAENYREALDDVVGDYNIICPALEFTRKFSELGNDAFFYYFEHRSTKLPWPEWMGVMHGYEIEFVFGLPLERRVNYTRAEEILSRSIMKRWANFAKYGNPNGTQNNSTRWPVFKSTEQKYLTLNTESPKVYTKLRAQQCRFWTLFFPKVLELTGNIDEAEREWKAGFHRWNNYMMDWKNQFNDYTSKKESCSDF

[4] = Induction of fibril destruction of amyloid beta (1-40) catalytic domain containing HHQKLVFFAED sequence by modified thioflavin T assay
[5] = Partition coefficient, log P at pH 7.4 by shake flask method; assay type: physicochemical; details: octanol/water
How it was run: (§1)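 Shake flask with octanol and phosphate buffer at the stated pH, each phase pre-saturated with the other overnight. Compound at 10^-5 mol/l in buffer-saturated octanol, absorbance (A0) read between 314 and 360 nm. Equal volumes shaken 4 h at 37 °C, left overnight, then centrifuged. Aqueous-layer absorbance (A1) read; log P = log((A0−A1)/A1).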

[6] = Partition coefficient, log P at pH 7 by shake flask method; assay type: physicochemical; details: octanol/water; how it was run: as §1
[7] = Partition coefficient, log P at pH 6 by shake flask method; assay type: physicochemical; details: octanol/water; how it was run: as §1
[8] = Partition coefficient, log P at pH 5 by shake flask method; assay type: physicochemical; details: octanol/water; how it was run: as §1
[9] = Dissociation constant, pKa at pH 7.4; assay type: physicochemical
How it was run: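 Potentiometric titration: compound dissolved in 0.15 M KCl for constant ionic strength, with 30% dioxane or 80% methanol as co-solvent modifier. pH brought to 1.8 with 0.5 M HCl, then titrated with 0.5 M KOH. Dissociation constants determined at several modifier levels and pKa obtained by extrapolation of the calibration line. Electrode calibrated by blank titrations of 0.15 M KCl.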

[10] = Inhibition of fibril formation of amyloid beta (1-40) catalytic domain containing HHQKLVFFAED sequence at 0.5 mM by thioflavin T assay

Structure (SMILES)	IC50 [1] [µM]	IC50 [2] [µM]	IC50 (Acetylcholinesterase) [µM]	logP [3]	inhibition [1]	IC50 (Cholinesterase) [µM]	inhibition [2]	Activity [4]	logD [5]	logD [6]	logD [7]	logD [8]	pKa [9]	inhibition [10] [%]
Nc1ccc(O)cc1 [4-AMINOPHENOL]	90	83	–	–	–	–	–	–	–	–	–	–	–	–
Clc1cccc(Cl)c1CO/N=C/c1cc[n+](CCC[n+]2ccc(/C=N/OCc3c(Cl)cccc3Cl)cc2)cc1.[Br-].[Br-]	–	–	0.34	0.65	Active	1.83	Active	–	–	–	–	–	–	–
Clc1cccc(Cl)c1/C=N/N=c1ccn(CCc2ccccc2)cc1	–	–	56.7	3.9	–	9	Dose-dependent effect	Dose-dependent effect	–	–	–	–	–	–
Clc1cccc(Cl)c1/C=N/N=c1ccn(Cc2ccccc2)cc1	–	–	17.4	3.5	–	8	–	Dose-dependent effect	–	–	–	–	–	–
Clc1cccc(Cl)c1/C=N/N=c1ccn(Cc2c(Cl)cccc2Cl)cc1	–	–	6.4	4	Active	–	–	Dose-dependent effect	3.4	2.2	1.5	0.8	–	–
Clc1cccc(Cl)c1CON=C1CCN(CCCc2ccccc2)CC1	–	–	12	4.3	–	> 100	–	–	–	–	–	–	5.7	–
Clc1cccc(Cl)c1/C=N/N=c1ccn(CCCc2ccccc2)cc1	–	–	5.66	3.7	Active	10	Dose-dependent effect	Dose-dependent effect	3.2	1.3	0.9	0.7	8.7	–
Clc1cccc(Cl)c1CO/N=C/c1cc[n+](CCCc2ccccc2)cc1	–	–	0.18	–	Active	2.78	Active	–	–	–	–	–	–	–
Clc1cccc(Cl)c1CO/N=C/C1CCN(CCCc2ccccc2)CC1	–	–	19.1	3.6	–	–	–	–	–	–	–	–	7.1	–
Cn1ccc(=N/N=C/c2c(Cl)cccc2Cl)cc1	–	–	739	3.4	–	11	–	inactive	–	–	–	–	–	60
